Screening results (PubChem BioAssay)
Diaphorase act = compounds boosting diaphorase resazurin reduction – biochemical, uHTS, resorufin fluorescence, counter-screen for diaphorase-coupled primary assays, primary screen; Diaphorase/resazurin coupled assay, 16 min; active compounds read high; 1 = vehicle wells, 0 = NADH-free wells; activation factor at 20 µM; 0.005% of 190,000 active; AID 1229, 2008;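 active = diaphorase activity raised at least twofold by the compound at 20 µM; inactive = activation factor below 2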
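Test system: Clostridium kluyveri diaphorase, purified enzyme; input: enzyme 0.07 U/mL final; buffer or medium: 50 mM HEPES pH 7.4 with 4.542 mM MgCl2, 0.005% Tween 20; also added: 0.114 mM NADH and 0.1 mM resazurin, final amounts; schedule: 16 min enzyme reaction, ambient temperature; technique: fluorescence of resorufin, 544 nm excitation, 590 nm emission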
L major viab = Leishmania major promastigote growth inhibition, primary screen; inhibition, % at 10 µM; AID 1063, 2008; 9% of 200,000 active; Leishmania major promastigotes, resazurin fluorescence viability; in the data active = inhibition above about 50%;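 note: promastigotes grown with compound for 44 hours at 28 °C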
PMI activator = activators of human PMI, primary screen, biochemical, fluorescence intensity, near-Km mannose 6-phosphate; activation factor at 20 µM; AID 1214, 2008; 0.005% of 190,000 active; Mannose-6-phosphate isomerase (Homo sapiens), P34949; purified human PMI, coupled resazurin fluorescence, 20 min; active compounds read high; 1 = vehicle control, 0 substrate-free wells;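 active = activation factor of 2 or more at 20 µM, relative to plate controls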
Target sequence (P34949 whole entry, looked up): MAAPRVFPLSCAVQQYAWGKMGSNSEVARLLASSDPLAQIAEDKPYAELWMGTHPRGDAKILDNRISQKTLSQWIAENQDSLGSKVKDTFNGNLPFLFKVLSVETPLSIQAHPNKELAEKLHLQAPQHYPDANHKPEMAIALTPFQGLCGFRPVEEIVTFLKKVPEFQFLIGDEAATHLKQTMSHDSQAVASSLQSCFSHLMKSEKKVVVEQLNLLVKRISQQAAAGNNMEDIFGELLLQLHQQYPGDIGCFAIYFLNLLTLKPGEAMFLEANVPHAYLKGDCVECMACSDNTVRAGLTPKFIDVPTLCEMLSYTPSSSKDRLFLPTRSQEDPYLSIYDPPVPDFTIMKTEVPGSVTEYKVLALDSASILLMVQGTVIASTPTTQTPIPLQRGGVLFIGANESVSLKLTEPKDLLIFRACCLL
PMI act satM6P = human PMI activators, high substrate, primary screen, biochemical, fluorescence intensity, near-saturating mannose 6-phosphate; Mannose-6-phosphate isomerase (Homo sapiens), P34949; coupled PMI enzyme assay, resazurin fluorescence, 20 min; active compounds read high; 1 = untreated enzyme, 0 = substrate-free blank; activation factor at 20 µM; 0.34% of 190,000 active;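 active = activation factor of 2 or more at 20 µM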
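Technique: Diaphorase-driven resazurin-to-resorufin fluorescence, excitation 544, emission 590 nm | Assay system: Human PMI in coupled enzyme assay | Times: Enzyme reaction with compound 20 min at room temperature | Medium: HEPES-buffered pH 7.4 with magnesium and detergent | Reagent: Mannose-6-phosphate 1.0 mM (near-saturating) plus 0.22 mM NADP+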
WT yeast gro inh = growth inhibition of WT strain, primary screen, mitochondrial fusion inhibitor project, WT and mutant strains, chemical genetic; mitochondrial fusion phenotypic screen; inhibition, % at 10 µM; 2.1% of 190,000 active; AID 1362, 2008; in the data active = inhibition above about 58%; tested in S. cerevisiae
Starred values were filed as active, the others as inactive; nt = no result shown. Only some compounds are listed: those with a hit (about 10% of all), similar ones and a draw of the others.

SMILES | Diaphorase act | L major viab | PMI activator | PMI act satM6P | WT yeast gro inh
O=C(Cn1c(C(=O)N2CCN(C3CCCCC3)CC2)cc2sccc21)c1ccccc1 | 0.9 | 81* | 1 | 1 | -9
O=C(c1ccccc1Cl)N1CCNCC1 | 1 | 0 | 1 | 1 | 5
c1ccc(Cn2nnnc2CN2CCN(Cc3ccc4c(c3)OCO4)CC2)cc1 | 0.9 | 89* | 1 | 1.1 | 3
CCC(C)(C)n1nnnc1CN1CCN(c2ccc(OC)cc2)CC1 | 0.8 | 6 | 0.9 | 0.8 | 11
Cc1cc(N/N=C/c2ccc([N+](=O)[O-])o2)nc2ccccc12 | 0.8 | 83* | 1.1 | 0.9 | 2
COc1cc(C(=O)OCC(=O)NCCN2C(=O)CSC2=O)ccc1OCc1c(C)noc1C | 1 | -1 | 1.1 | 1.1 | -6
CC(=O)Oc1ccc(N2C(=O)C3C4C=CC(C5CC45)C3C2=O)cc1[N+](=O)[O-] (centres undefined) | 1 | -9 | 1 | 1.1 | -8
CC(=O)n1nc(-c2ccccc2)nc1NCc1ccc(N(C)C)cc1 | 0.9 | -7 | 1 | 0.9 | 17
COc1ccc(OC)c(-c2nc(C(N)=O)c3[nH]c(=O)n(-c4ccc(F)cc4)c3n2)c1 | 0.9 | -5 | 1 | 0.9 | -6
CCOC(=O)CN1C(=O)CN(c2ccc(C)cc2)C1=O | 1 | -8 | 0.9 | 1 | -19
CCN(CC)S(=O)(=O)c1ccc2[nH]cc(C(=O)NCCC3=CCCCC3)c(=O)c2c1 | 0.8 | 81* | 0.8 | 0.9 | -7
CCc1cccc(CC)c1-n1c(SCC(=O)c2c(N)n(C)c(=O)n(C)c2=O)nnc1-c1cccnc1 | 0.9 | -10 | 0.8 | 0.9 | -14
O=C(NCCN1CCOCC1)c1ccccc1-c1ccccc1 | 1 | -7 | 1 | 1 | 2
O=S(=O)(c1ccc(F)cc1)N1CN(Cc2ccco2)c2nc3ccccc3nc21 | 0.8 | 97* | 1.5 | 1.9 | 63*
CC(/C=N/N1C(=O)CSC1=S)=C\c1ccccc1 | 0.7 | -5 | 0.9 | 0.9 | -10
CCOC(=O)COc1ccc2nsnc2c1 | 0.7 | -8 | 0.9 | 0.8 | -12
CC(=O)c1c(C)[nH]c(C(=O)OCC(=O)Nc2cccc(S(=O)(=O)N3CCCC3)c2)c1C | 0.7 | -3 | 0.9 | 0.9 | -7
N#CC1(C#N)CC(C=O)=C(N)C1(C#N)CC(=O)C12CC3CC(CC(C3)C1)C2 (centres undefined) | 0.7 | 0 | 0.8 | 0.7 | -6
COC(=O)c1ccc2c(=O)n(CCCCCC(=O)NC(C)C)c(=O)[nH]c2c1 | 0.9 | 1 | 1 | 0.9 | 1
CN1CCN(CCOc2cccc(Cl)c2)CC1 | 1 | 10 | 1 | 1.1 | -1
COCCNc1ccc(N2C(=O)C3CCCCC3C2=O)cc1[N+](=O)[O-] (centres undefined) | 0.9 | 1 | 1 | 1 | 0
CCN(CC)C(=O)c1c2c(nc3ccccc13)-c1ccccc1CC2 | 0.8 | 62* | 0.9 | 0.9 | 19
COC(=O)c1ccc(NC(=O)CNc2ccccc2)cc1 | 0.8 | 76* | 0.8 | 0.9 | 2
O=C(COC(=O)Cc1cccc(C(F)(F)F)c1)Nc1ccccc1 | 1 | -9 | 0.9 | 1 | 5
N#Cc1ncc(-c2ccc3c(c2)OCCOCCOCCOCCOCCO3)nc1C#N | 1 | 96* | 1 | 1 | -3
SMILES | Diaphorase act | L major viab | PMI activator | PMI act satM6P | WT yeast gro inh
CCOc1ccccc1-c1cc(C(=O)N/N=C/c2ccc(O)c(OC)c2)c2ccccc2n1 | 1 | 58* | 0.9 | 0.9 | -8
Cc1ccc(NC(=S)NCC(C)C)cc1 | 1 | 78* | 1 | 1 | 16
Cn1cnnc1SCc1ccc(C(=O)N=Nc2c(O)n(Cc3ccc(Cl)cc3)c3ccccc23)cc1 | 0.8 | 99* | 1 | 1.1 | 4
O=C(CSc1nc2ncccc2[nH]1)c1cccc([N+](=O)[O-])c1 | 0.9 | 37 | 0.9 | 1 | 9
CCCCC(CC)CNC(=O)C(Cc1ccccc1)NS(=O)(=O)c1ccc2c(c1)CCC(=O)N2 (centres undefined) | 0.8 | 7 | 1 | 1 | 3
Cc1[nH]c2ccccc2c1/C=N/NC(=S)NC(C)C | 0.7 | 31 | 0.9 | 0.9 | 18
Cc1nc2ccccc2n1CSc1ccccc1 | 0.8 | 3 | 0.9 | 0.8 | -3
CCC(c1nnnn1CCc1ccccc1)N(Cc1ccco1)Cc1cc2c(C)ccc(C)c2[nH]c1=O (centres undefined) | 0.6 | 87* | 1 | 0.9 | 6
CC(=O)Nc1ccc(NC(=O)COC(=O)C2(c3ccc(Cl)cc3)CCCC2)cc1 | 0.8 | 74* | 0.7 | 0.8 | -9
CCC(C)NC(=O)CN(c1ccc(Cl)c(Cl)c1)S(C)(=O)=O (centres undefined) | 1 | -2 | 0.9 | 1.1 | -16
O=C(CN1CCC(Cc2ccccc2)CC1)N1CCc2ccccc2C1 | 0.9 | 79* | 1.1 | 1.1 | -1
CN1CCC(OC(=O)c2cccc(Br)c2)CC1 | 0.9 | 93* | 0.9 | 1 | -13
CCn1c(CNC(=O)COc2ccc(C(C)C)cc2)nnc1SCC(=O)Nc1ccccc1C(C)C | 0.9 | 76* | 0.9 | 1 | 18
O=C(N/N=C1\CCCc2ccccc21)c1ccc([N+](=O)[O-])cc1Cl | 1.1 | 94* | 1.1 | 1.1 | -18
NNc1nc(-c2ccccc2)cs1 | 0.9 | 90* | 1.6 | 2* | 13
CCOC(=O)CN(C(=O)CSc1nnc2c(n1)[nH]c1ccc(OC)cc12)c1ccc(F)cc1 | 0.7 | 90* | 0.9 | 0.8 | -5
FC(F)(F)c1ccc(N2CCN(c3cc(-c4ccccc4)nc4ncnn34)CC2)nc1 | 0.7 | 27 | 1 | 1 | 64*
Cc1onc(-c2ccccc2Cl)c1C(=O)N/N=C(\N)COc1ccc(Cl)cc1 | 0.9 | 84* | 1 | 1 | -14
COc1cc(Cl)c(C)cc1NC(=O)COC(=O)c1cc[n+]([O-])cc1 | 1.1 | -5 | 1.1 | 1 | -15
CC(=O)NCCn1c(SCc2cccc([N+](=O)[O-])c2)nc2ccccc2c1=O | 0.7 | -2 | 0.9 | 0.9 | 5
CCCCNc1nc2ccccc2n1CC(=O)N1CCc2ccccc2C1 | 0.8 | 70* | 1 | 1 | 0
COC(=O)c1ccc(CNC(=O)COC(=O)Cc2ccsc2)cc1 | 0.9 | -3 | 0.9 | 1 | 0
CN1C(=O)/C(=C/c2ccc(-c3ccccc3[N+](=O)[O-])o2)SC1=Nc1ccc(Cl)c(C(=O)O)c1 | 0.6 | 2 | 1 | 0.7 | -4
